Test results as given in ChEMBL document CHEMBL5678818, “Discovery of potent SOS1 inhibitors that block RAS activation via disruption of the RAS-SOS1 interaction” (Proc Natl Acad Sci U S A, 2019).
The source made the active and inactive calls. No cut-off for these calls is given here.

Tests used:
SOS1-KRAS = SOS1-KRAS (Homo sapiens, UniProt Q07889); assay: Inhibition of N-terminal GST-tagged recombinant human KRAS G12C mutant (1 to 169 residues) expressed in Escherichia coli/N-terminal His10-tagged wild-type recombinant human SOS1 catalytic domain (564 to 1049 residues) expressed in Escherichia coli protein-protein interaction preincubated for 2 mins with KRAS followed by SOS1 addition measured after 60 mins in presence of anti-6His-XL665 by HTRF analysis
Homo sapiens [1] = species on record: Homo sapiens; assay: (§1) Stabilization of N-terminal His10-tagged recombinant human KRAS G12C/C118S mutant (1 to 169 residues) expressed in Escherichia coli/N-terminal His10-tagged wild-type recombinant human SOS1 catalytic domain (564 to 1049 residues) expressed in Escherichia coli by HTRF analysis
Summary of the method: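 HTRF equilibrium-binding read-out of KRASG12C_C118S with SOS1cat, detected by fluorescently labelled antibodies including a terbium donor. Signal normalized with DMSO control as 100% and no-SOS1cat wells as 0%. Data are mean ± SD, n = 4.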

Homo sapiens [2] = species on record: Homo sapiens; assay: Stabilization of N-terminal His10-tagged 15N-labeled recombinant human KRAS G12C/C118S mutant (1 to 169 residues) expressed in Escherichia coli/N-terminal His10-tagged wild-type recombinant human SOS1 catalytic domain (564 to 1049 residues) expressed in Escherichia coli at 1 mM incubated for 30 mins by 2D-NMR analysis
Homo sapiens [3] = species on record: Homo sapiens; assay: as §1, with “coli/Series S C1 sensor chip-immobilized biotinylated N-terminal” for “coli/N-terminal”, “coli at 100 to 500 uM measured for 360 secs” for “coli”, “SPR” for “HTRF”; settings: dose 100-500 µM, time 360.0 sec
Summary of the method: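 SOS1cat is immobilized on the chip, and 250 nM KRASG12C_C118S is flowed over with or without test compound. Compound alone at 100, 250 and 500 µM is also injected to gauge unspecific binding to SOS1cat. Buffer injection serves as the blank.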

[4] = target: Epidermal growth factor receptor (Homo sapiens, UniProt P00533); assay: Inhibition of human EGFR using biotin-aminohexyl-AEEEEYFELVAKKK as substrate preincubated for 15 mins followed by substrate/ATP addition measured after 20 mins by FRET assay
[5] = target: GTPase KRas (Homo sapiens) (UniProt P01116); assay: Stabilization of N-terminal His10-tagged wild-type recombinant human KRAS (1 to 169 residues) expressed in Escherichia coli assessed as change in melting temperature at 100 uM with heating from 25 to 85 degreeC by thermal shift assay
NCI-H358 = assay: Antiproliferative activity against human NCI-H358 cells assessed as inhibition of cell viability incubated for 72 hrs by Cell Titer Glo assay; type: functional, cell-based; settings: NCI-H358, 72 h
Summary of the method: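 NCI-H358 cells (KRAS G12C mutant) were sourced from ATCC.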

MOLM-13 = assay: Antiproliferative activity against human MOLM-13 cells assessed as inhibition of cell viability incubated for 72 hrs by Cell Titer Glo assay; type: functional, cell-based; settings: MOLM-13, 72 h
[6] = target: T1, Guanine nucleotide exchange factor DBS (Homo sapiens, UniProt O15068); assay: Inhibition of human DBS assessed as reduction in CDC42 activation preincubated for 1 min with CDC42 followed by DBS addition measured after 20 mins in presence of EDA-GTP-DY-647P1 by HTRF analysis
T1 sequence (O15068 whole entry): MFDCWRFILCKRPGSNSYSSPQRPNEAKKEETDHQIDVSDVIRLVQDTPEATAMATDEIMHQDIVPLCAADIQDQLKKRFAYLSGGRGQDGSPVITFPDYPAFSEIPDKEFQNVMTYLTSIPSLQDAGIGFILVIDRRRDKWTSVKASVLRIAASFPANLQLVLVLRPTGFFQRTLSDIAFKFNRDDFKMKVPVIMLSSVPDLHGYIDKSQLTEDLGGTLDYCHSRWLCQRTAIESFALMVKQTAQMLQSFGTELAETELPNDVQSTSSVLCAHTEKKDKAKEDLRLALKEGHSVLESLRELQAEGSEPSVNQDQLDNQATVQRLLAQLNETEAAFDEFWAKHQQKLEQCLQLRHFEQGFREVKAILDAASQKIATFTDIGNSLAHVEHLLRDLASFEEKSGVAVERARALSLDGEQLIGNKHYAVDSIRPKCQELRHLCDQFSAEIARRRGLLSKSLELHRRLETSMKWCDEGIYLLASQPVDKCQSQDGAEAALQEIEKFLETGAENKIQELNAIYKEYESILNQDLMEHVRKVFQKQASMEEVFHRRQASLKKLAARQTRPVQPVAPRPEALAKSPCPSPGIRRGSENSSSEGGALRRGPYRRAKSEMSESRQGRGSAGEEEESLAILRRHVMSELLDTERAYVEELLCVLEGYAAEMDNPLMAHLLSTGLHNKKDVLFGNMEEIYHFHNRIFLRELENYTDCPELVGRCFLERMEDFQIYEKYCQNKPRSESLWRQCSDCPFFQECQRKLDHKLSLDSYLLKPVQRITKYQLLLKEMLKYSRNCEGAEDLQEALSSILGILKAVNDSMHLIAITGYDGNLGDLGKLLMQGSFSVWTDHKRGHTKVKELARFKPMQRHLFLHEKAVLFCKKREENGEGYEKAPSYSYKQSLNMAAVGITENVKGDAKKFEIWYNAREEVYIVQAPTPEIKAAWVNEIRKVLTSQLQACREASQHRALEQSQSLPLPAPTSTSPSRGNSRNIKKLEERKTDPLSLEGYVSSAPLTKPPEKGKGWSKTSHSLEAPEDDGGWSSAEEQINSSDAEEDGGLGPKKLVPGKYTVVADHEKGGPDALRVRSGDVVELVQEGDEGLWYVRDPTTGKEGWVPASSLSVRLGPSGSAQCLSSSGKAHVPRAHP

[7] = target: Son of sevenless homolog 2 (Homo sapiens, UniProt Q07890); assay: Inhibition of N-terminal His10-tagged wild-type recombinant human SOS2 catalytic domain (564 to 1043 residues) expressed in Escherichia coli assessed as reduction in KRAS G12C mutant activation preincubated for 10 mins with KRAS followed by SOS2 addition measured after 30 mins in presence of EDA-GTP-DY-647P1 by HTRF analysis
[8] = target: T2, Son of sevenless homolog 1 (Homo sapiens) (UniProt Q07889); assay: Stabilization of N-terminal His10-tagged wild-type recombinant human SOS1 catalytic domain (564 to 1049 residues) expressed in Escherichia coli assessed as change in melting temperature at 100 uM with heating from 25 to 85 degreeC by thermal shift assay
T2 sequence (whole entry): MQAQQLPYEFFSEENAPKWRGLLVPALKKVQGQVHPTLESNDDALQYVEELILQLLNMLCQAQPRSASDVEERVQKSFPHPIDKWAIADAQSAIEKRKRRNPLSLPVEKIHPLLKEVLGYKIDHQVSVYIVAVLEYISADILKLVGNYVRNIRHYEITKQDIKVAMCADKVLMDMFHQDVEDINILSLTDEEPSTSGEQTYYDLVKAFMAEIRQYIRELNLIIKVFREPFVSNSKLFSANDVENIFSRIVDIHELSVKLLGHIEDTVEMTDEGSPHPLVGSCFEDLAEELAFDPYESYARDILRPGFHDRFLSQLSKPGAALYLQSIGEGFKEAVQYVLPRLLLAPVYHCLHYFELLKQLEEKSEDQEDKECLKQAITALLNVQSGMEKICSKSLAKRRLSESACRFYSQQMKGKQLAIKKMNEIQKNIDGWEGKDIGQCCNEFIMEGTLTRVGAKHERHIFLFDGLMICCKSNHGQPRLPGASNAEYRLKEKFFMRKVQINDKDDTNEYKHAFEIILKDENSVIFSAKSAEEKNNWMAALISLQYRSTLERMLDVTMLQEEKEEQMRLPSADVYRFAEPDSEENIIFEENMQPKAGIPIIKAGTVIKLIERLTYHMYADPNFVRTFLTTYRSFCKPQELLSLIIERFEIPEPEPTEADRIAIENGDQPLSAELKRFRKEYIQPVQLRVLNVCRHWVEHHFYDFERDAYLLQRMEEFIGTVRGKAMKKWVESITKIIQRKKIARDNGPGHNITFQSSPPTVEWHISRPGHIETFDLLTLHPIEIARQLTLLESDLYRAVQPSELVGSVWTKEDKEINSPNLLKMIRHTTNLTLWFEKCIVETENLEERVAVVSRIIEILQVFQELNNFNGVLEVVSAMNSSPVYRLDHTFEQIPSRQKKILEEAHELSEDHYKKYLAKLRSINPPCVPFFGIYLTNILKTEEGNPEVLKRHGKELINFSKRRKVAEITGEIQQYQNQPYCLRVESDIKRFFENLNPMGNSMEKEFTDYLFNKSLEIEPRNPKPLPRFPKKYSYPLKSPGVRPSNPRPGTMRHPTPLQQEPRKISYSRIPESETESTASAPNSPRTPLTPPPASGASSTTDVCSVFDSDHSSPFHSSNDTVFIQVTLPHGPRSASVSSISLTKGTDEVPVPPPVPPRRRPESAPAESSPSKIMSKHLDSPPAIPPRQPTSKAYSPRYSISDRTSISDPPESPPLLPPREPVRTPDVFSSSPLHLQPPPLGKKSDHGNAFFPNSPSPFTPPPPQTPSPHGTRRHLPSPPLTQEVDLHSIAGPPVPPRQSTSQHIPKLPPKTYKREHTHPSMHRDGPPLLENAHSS

K562 = assay: Antiproliferative activity against human K562 cells assessed as inhibition of cell viability incubated for 72 hrs by Cell Titer Glo assay; type: functional, cell-based; settings: K562, 72 h
Summary of the method: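 K-562 cells (wild-type KRAS, sourced from ATCC) were tested for antiproliferative response.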

[9] = tested on: GTPase KRas (Homo sapiens), P01116 [G12C]; assay: Stabilization of N-terminal GST-tagged recombinant human KRAS G12C mutant (1 to 169 residues) expressed in Escherichia coli assessed as change in melting temperature at 100 uM with heating from 25 to 85 degreeC by thermal shift assay

Compound	IC50 (SOS1-KRAS)	other results
COc1cc2nc(C)nc(NC(C)c3ccc(-c4ccccc4S(C)(=O)=O)s3)c2cc1OC (stereo unspecified)	1410 nM	
O=C(CO)N1CCc2ccccc2C1		Activity (Homo sapiens [1]): inactive; Activity (Homo sapiens [2]): inactive; Activity (Homo sapiens [3]): inactive
COc1cc2nc(C)nc(NC(C)c3ccc(-c4ccccc4CN4CC(F)C4)s3)c2cc1OC (stereo unspecified)	410 nM	
COc1cc2ccnc(N[C@H](C)c3cccc4ccccc34)c2cc1OC	12200 nM	IC50 [4]: > 20000 nM
COc1cc2nc(C(F)(F)F)nc(N[C@H](C)c3cccc4ccccc34)c2cc1OC	1450 nM	IC50 [4]: > 20000 nM
CNCc1ccccc1-c1ccc(C(C)Nc2nc(C)nc3cc(OC)c(OC)cc23)s1 (stereo unspecified)	41 nM	
COc1cc2nc(C)nc(NC(C)c3ccc(-c4ccccc4CNCCO)s3)c2cc1OC (stereo unspecified)	46 nM	
COc1cc2nc(C)nc(NC(C)c3ccc(-c4ccccc4C(N)=O)s3)c2cc1OC (stereo unspecified)	3210 nM	
COc1cc2nccc(N[C@H](C)c3cccc4ccccc34)c2cc1OC	2590 nM	
COc1cc2nc(C)nc(NC(C)c3ccc(-c4ccccc4CNCc4ccccc4)s3)c2cc1OC (stereo unspecified)	470 nM	
COc1cc2nc(C)nc(NC(C)c3ccc(-c4ccccc4[C@@H](C)N)s3)c2cc1OC (stereo partly specified)	200 nM	
COc1cc2nc(C)nc(NC(C)c3ccc(-c4ccccc4C(C)(C)N)s3)c2cc1OC (stereo unspecified)	400 nM	
COc1cc2nc(C)nc(NC(C)c3ccc(-c4ccccc4CN4CCC4)s3)c2cc1OC (stereo unspecified)	76 nM	
COc1cc2nc(C)nc(NC(C)c3ccc(-c4ccccc4CNCC(F)(F)F)s3)c2cc1OC (stereo unspecified)	3150 nM	
CCNCc1ccccc1-c1ccc(C(C)Nc2nc(C)nc3cc(OC)c(OC)cc23)s1 (stereo unspecified)	55 nM	
COc1cc2nc(C)nc(N[C@H](C)c3cccc(Br)c3)c2cc1OC	170 nM	IC50 [4]: > 20000 nM
CCCCNCc1ccccc1-c1ccc(C(C)Nc2nc(C)nc3cc(OC)c(OC)cc23)s1 (stereo unspecified)	98 nM	

Compound	IC50 (SOS1-KRAS)	other results
NCCCc1ccc(Cl)cc1		Activity (Homo sapiens [1]): Active; Activity (Homo sapiens [2]): Active; Activity (Homo sapiens [3]): Active
COc1cc2nc(C)nc(NC(C)c3ccc(-c4ccccc4S(=O)(=O)N(C)C)s3)c2cc1OC (stereo unspecified)	2160 nM	
COc1cc2nc(C)nc(NC(C)c3ccc(-c4ccccc4CCN)s3)c2cc1OC (stereo unspecified)	51 nM	
COCCNCc1ccccc1-c1ccc(C(C)Nc2nc(C)nc3cc(OC)c(OC)cc23)s1 (stereo unspecified)	100 nM	
COc1cc2nc(C)nc(NC(C)c3ccc(-c4ccccc4C#N)s3)c2cc1OC (stereo unspecified)	590 nM	
COc1cc2nc(C)nc(NC(C)c3ccc(-c4ccccc4CN)s3)c2cc1OC (stereo unspecified)	80 nM	
COc1cc2nc(C)nc(NC(C)c3ccc(-c4ccccc4CN(C)CCO)s3)c2cc1OC (stereo unspecified)	47 nM	
CCN(CC)Cc1ccccc1-c1ccc(C(C)Nc2nc(C)nc3cc(OC)c(OC)cc23)s1 (stereo unspecified)	170 nM	
COc1cc2nc(C)nc(NC(C)c3ccc(-c4ccccc4CN(C)C)s3)c2cc1OC (stereo unspecified)	40 nM	
COc1cc2nc(C)nc(N(C)[C@H](C)c3cccc(Br)c3)c2cc1OC	> 20000 nM	IC50 [4]: > 20000 nM
CNCc1ccccc1-c1csc([C@H](C)Nc2nc(C)nc3cc(OC)c(OC)cc23)c1 [BAY-294]		ΔTm [5]: -0.05 °C; IC50 (NCI-H358): 3390 nM; IC50 (MOLM-13): 7570 nM; IC50 [6]: > 20000 nM; IC50 [7]: > 20000 nM; ΔTm [8]: 0.28 °C; IC50 [4]: > 20000 nM; IC50 (K562): 7500 nM; ΔTm [9]: -0.6 °C
COc1cc2nc(C)nc(N[C@H](C)c3cccc4ccccc34)c2cc1OC		IC50 [4]: > 20000 nM
COc1cc2nc(C)nc(NC(C)c3ccc(-c4ccccc4CO)s3)c2cc1OC (stereo unspecified)	280 nM	
COc1cc2nc(N(C)C)nc(N[C@H](C)c3cccc4ccccc34)c2cc1OC	800 nM	IC50 [4]: > 20000 nM
COc1cc2nc(C)nc(NC(C)c3ccc(-c4ccccc4CNCC(F)F)s3)c2cc1OC (stereo unspecified)	780 nM	
COc1cc2nc(C)nc(NC(C)c3ccc(-c4ccccc4[C@H](C)N)s3)c2cc1OC (stereo partly specified)	230 nM	
COc1cc2nc(C)nc(NC(C)c3ccc(-c4ccc(F)cc4CNC(C)=O)s3)c2cc1OC (stereo unspecified)	590 nM	
